In paper PMC6482435 (Biochemistry, 2019):
Blank lines part the entries; values can stand above or below the compound they belong to.

Legend:
Assay in all cases: Yeast-based OR sensor, GFP dose-response
Type in all cases: cell-based
[1] = biological target: T1, OR2A7 (Homo sapiens, UniProt Q96R45); settings: for EC50: GFP expression, 4 h, 0-1000 μM chemical, 1% DMSO; for OR-dependent activation, conclusion in words: OR2A7 vs no OR control
T1 sequence (Q96R45 1-310): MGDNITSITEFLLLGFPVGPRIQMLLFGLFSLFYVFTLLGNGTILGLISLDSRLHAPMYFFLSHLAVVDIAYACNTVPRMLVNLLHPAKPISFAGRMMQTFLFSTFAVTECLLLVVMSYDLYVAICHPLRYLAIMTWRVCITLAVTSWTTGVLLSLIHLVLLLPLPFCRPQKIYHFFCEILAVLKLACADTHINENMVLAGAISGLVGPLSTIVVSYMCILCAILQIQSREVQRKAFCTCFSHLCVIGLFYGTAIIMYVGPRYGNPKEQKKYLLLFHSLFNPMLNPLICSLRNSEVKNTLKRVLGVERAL
Outline: (§1)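 Yeast-codon-optimized human OR in S. cerevisiae PPY140 (Δfar1 Δste2 Δsst2) with PFIG1-eGFP reporter. Cells pre-grown 18 h at 15 °C in SD(HL–), exposed to test compound 0–1000 μM final, 1% DMSO, 4 h at 30 °C. Flow-cytometric geometric mean GFP, 10000 cells; triplicate; two-tailed t test vs DMSO; empty-vector strain run same day; EC50 from dose-response fit.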

[2] = biological target: T2, OR10S1 (Homo sapiens, UniProt Q8NGN2)
T2 sequence (Q8NGN2 1-331): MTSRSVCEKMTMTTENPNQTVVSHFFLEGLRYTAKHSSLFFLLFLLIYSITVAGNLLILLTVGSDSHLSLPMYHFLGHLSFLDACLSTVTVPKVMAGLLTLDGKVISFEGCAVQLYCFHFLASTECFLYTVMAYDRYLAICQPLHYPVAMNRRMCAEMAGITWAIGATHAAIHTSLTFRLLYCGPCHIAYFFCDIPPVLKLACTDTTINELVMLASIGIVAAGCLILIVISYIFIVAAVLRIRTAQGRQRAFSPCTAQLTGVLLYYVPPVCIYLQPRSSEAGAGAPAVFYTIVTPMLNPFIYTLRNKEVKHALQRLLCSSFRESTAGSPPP
Outline: as §1

[3] = biological target: T3, OR2T4 (Homo sapiens, UniProt Q8NH00); settings: for EC50: GFP expression, 4 h, 0-1000 μM chemical, 1% DMSO; for increase in the signal after activation: OR2T4, dose-response curve, compared to DMSO control; for increase in percent GFP expression compared to the no receptor control: OR2T4 vs empty-vector control strain; for OR-dependent activation, conclusion in words: OR2T4 vs no OR control
T3 sequence (Q8NH00 1-348): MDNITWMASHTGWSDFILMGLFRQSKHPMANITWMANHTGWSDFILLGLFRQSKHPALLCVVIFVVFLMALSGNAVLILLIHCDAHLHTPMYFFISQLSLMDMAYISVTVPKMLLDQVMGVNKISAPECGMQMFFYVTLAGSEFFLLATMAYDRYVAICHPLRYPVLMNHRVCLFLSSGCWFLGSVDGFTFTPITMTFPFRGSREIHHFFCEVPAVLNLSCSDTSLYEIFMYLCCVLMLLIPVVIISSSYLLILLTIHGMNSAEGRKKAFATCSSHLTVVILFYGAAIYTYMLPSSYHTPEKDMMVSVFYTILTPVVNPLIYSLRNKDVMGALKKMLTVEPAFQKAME
Outline: as §1

[4] = biological target: T4, OR2L13 (Homo sapiens, UniProt Q8N349); settings: OR2L13, dose-response curve, compared to DMSO control
T4 sequence (Q8N349 1-312): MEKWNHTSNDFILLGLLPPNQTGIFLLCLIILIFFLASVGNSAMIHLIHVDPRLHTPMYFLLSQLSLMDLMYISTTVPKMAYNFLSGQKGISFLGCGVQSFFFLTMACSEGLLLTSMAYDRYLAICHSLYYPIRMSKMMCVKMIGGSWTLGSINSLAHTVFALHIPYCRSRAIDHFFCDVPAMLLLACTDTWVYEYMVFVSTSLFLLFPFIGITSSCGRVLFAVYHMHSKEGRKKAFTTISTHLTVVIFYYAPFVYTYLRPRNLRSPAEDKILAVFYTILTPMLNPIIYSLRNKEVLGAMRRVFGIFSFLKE
Outline: as §1

[5] = biological target: T5, OR2W3 (Homo sapiens, UniProt Q7Z3T1)
T5 sequence (Q7Z3T1 1-314): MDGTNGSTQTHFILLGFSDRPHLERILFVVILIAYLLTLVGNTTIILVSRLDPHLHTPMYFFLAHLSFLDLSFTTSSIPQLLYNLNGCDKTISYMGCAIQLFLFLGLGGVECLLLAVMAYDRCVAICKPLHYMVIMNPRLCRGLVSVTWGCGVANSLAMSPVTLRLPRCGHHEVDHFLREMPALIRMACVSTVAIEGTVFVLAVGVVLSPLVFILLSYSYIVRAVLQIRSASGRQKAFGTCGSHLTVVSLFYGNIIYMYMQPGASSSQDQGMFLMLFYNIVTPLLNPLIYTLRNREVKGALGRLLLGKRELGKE
Outline: as §1

[6] = biological target: T6, OR51B5 (Homo sapiens, UniProt Q9H339); settings: for increase in the signal after activation: OR51B5, dose-response curve, compared to DMSO control
T6 sequence (Q9H339 1-312): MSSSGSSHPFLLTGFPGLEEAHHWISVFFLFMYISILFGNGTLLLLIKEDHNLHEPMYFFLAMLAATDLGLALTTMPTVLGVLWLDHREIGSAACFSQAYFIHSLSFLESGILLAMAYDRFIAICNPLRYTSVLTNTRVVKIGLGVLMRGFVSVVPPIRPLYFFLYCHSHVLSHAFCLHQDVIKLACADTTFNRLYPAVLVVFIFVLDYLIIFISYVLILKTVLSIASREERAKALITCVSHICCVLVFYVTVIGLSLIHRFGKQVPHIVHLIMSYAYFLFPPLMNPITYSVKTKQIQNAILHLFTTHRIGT
Outline: as §1

[7] = biological target: T7, OR2A42 (Homo sapiens, UniProt Q8NGT9)
T7 sequence (Q8NGT9 1-310): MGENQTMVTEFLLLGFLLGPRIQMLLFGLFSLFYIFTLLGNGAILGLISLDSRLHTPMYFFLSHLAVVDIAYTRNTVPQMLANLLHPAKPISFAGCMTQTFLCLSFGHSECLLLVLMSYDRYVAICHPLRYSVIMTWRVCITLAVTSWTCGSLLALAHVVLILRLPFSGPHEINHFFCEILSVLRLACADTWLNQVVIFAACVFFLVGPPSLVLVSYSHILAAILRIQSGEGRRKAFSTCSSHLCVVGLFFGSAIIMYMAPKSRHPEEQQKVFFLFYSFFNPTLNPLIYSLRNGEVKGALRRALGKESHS
Outline: as §1

EC50 ([1]; EC50, OR2A7 yeast sensor): 412 µM
increase in the signal after activation ([1]; OR2A7, dose-response curve, compared to DMSO control): > 2 fold
increase in percent GFP expression compared to the no receptor control ([1]; OR2A7 vs empty-vector control strain): 2.3 fold
OR-dependent activation, conclusion in words [1]: confirmed ligand
EC50 ([3]; EC50, OR2T4 yeast sensor): 659 µM
increase in the signal after activation [3]: > 2 fold
maximal level of GFP expression of OR2T4, higher than that of OR2A7 ([3]; OR2T4 relative to OR2A7): 63%
increase in percent GFP expression compared to the no receptor control [3]: 3 fold
OR-dependent activation, conclusion in words [3]: confirmed ligand
SMILES: CC1=CCC2CC1C2(C)C (stereo not drawn) [α-pinene, alpha-pinene]

OR-dependent activation, conclusion in words [1]: not OR dependent
OR-dependent activation, conclusion in words [3]: not OR dependent
SMILES: CC(C)(C)c1ccccc1 [TBB, tert-butylbenzene]

increase in the signal after activation [4]: > 2 fold
SMILES: CCCCCCCCCCCCO [dodecanol, 1-dodecanol]

EC50 ([1]; OR2A7 yeast sensor): do not fit a dose–response curve
increase in the signal after activation [3]: > 2 fold
OR-dependent activation, conclusion in words [3]: not a ligand
EC50 ([3]; OR2T4 yeast sensor): could not be fitted
EC50 ([6]; EC50, OR51B5 yeast sensor, GFP expression, 4 h, 0-1000 μM chemical, 1% DMSO): 181 µM
increase in the signal after activation [6]: > 2 fold
OR-dependent activation, conclusion in words ([6]; OR51B5, on/off behavior of the response): nonspecifically activates GFP expression
increase in percent GFP expression compared to the no receptor control ([6]; OR51B5 vs empty-vector control strain): 3 fold
increase in the signal after activation ([7]; OR2A42, dose-response curve, compared to DMSO control): 2 fold
OR-dependent activation, conclusion in words ([7]; OR2A42 vs no OR control): not a ligand
EC50 (fit to dose-response equation) ([7]; OR2A42 yeast sensor, GFP expression): could not be fitted
EC50 (fit to dose-response curve) ([5]; OR2W3 yeast sensor, GFP expression, Figure S6): do not fit a dose–response curve
SMILES: CC(C)=CCC/C(C)=C/CC/C(C)=C/CO [farnesol]

Second part, the compound before the results:

SMILES: C=C1CCC2CC1C2(C)C (stereo not drawn) [β-pinene, beta-pinene]
weaker response than with α-pinene ([1]; OR2A7, response relative to α-pinene): 18%

SMILES: CCCCCCCCC=O [nonanal]
increase in the signal after activation ([2]; OR10S1, dose-response curve, compared to DMSO control): > 2 fold
OR-dependent activation, conclusion in words ([2]; OR10S1 vs no OR control): the no OR control shows a similar increase in GFP expression

SMILES: CC(C)=CCC/C(C)=C\CO [nerol]
signal after activation (in words) ([5]; OR2W3, dose-response curve, Figure S1): did not result in a significant increase in the signal after activation

SMILES: CCCCCCCCCCCC(=O)O [dodecanoic, lauric acid]
increase in the signal after activation [6]: > 2 fold

SMILES: CCCCCCCCCCC=O [undecanal]
increase in the signal after activation [3]: > 2 fold
increase in percent GFP expression compared to the no receptor control [3]: 2.3 fold
OR-dependent activation, conclusion in words [3]: confirmed ligand
increase in the signal after activation [4]: > 2 fold
